Experimental findings from ChEMBL document CHEMBL4513216, “Probing the Open Global Health Chemical Diversity Library for Multistage-Active Starting Points for Next-Generation Antimalarials” (ACS Infect Dis, 2020) are described below.

SMILES strings stand for the structures.

This series can be described thus: Toxicity liver stage against HepG2, at 10uM. Also on record: test concentration 10 uM, cell line HepG2-A16-CD81EGFP. To be noted: human, HepG2-A16-CD81EGFP cells; read-out: INHIBITION
The format is cell-based. The procedure, abridged: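 Uninfected HepG2-A16-CD81EGFP cells, 3 × 10^3 per well, 1536-well, plated on prespotted compound at 10 μM final, parasite-free screening media added to match infected plates; puromycin 10 μM positive, DMSO 0.5% negative; run in parallel with 48 h PbLuc assay at 37 °C, 5% CO2; viability by CellTiter-Glo luminescence, normalized to controls.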
As to `O=C1NC2(CCc3ccccc31)CCN(Cc1cccnc1)C2` (stereo not given), the cytotoxicity at 10 µM was determined as 0.9%.

Turning to `COc1cccc(C(=O)N2CCc3c(nc(N)[nH]c3=O)C2)c1C`, the cytotoxicity at 10 µM came out at 1.96%.

On to `O=S(=O)(NCCNc1cc(-n2cccn2)ncn1)c1cccs1`, for which the cytotoxicity at 10 µM was -6.58%.

With `CCCNC(=O)NC(C)c1ccccn1` (stereo not given), the cytotoxicity at 10 µM was -8.26%.

Regarding `O=C(Nc1ccccc1)[C@H]1CN2CCC1C[C@@H]2Cn1cc(CO)nn1` (stereo not given in full), the cytotoxicity at 10 µM was -2.42%.

Consider `COc1cccc(CNC(=O)C(c2cccc(F)c2)N2CCOCC2)c1` (stereo not given), for which the cytotoxicity at 10 µM is -6.24%.

On to `OC1(CNCCCN2CCCc3ccccc32)CNCCOC1` (stereo not given), for which the cytotoxicity at 10 µM is 13.2%.

As for `COC1CCN(C(=O)CC(C)(C)C)CC(=O)N(C)c2ccccc21` (stereo not given), the cytotoxicity at 10 µM came out at 2.44%.

Regarding `CCc1nc(CN2CCN(C(C)c3nc(C4CC4)no3)CC2)no1` (stereo not given), the cytotoxicity at 10 µM was -9.45%.

Turning to `O=C(c1ccccc1F)N1CCCC1Cn1c(=O)oc2ccccc21` (stereo not given), the cytotoxicity at 10 µM was 4.49%.

Regarding `CCCC(NC(=O)c1ccc(OC)cc1C)c1nnn[nH]1` (stereo not given), the cytotoxicity at 10 µM was found to be 2.06%.

With `CNC(=O)[C@@]12CCC3(CCN(C(C)=O)CC3)[C@@H]1CN(S(C)(=O)=O)C2`, the cytotoxicity at 10 µM was -3.61%.

Turning to `O=C(NCc1ccc(Br)cc1)C1(O)CCSCC1`, the cytotoxicity at 10 µM was -3.59%.

For the molecule `COCCNC(=O)c1nc(-c2ccc3cc[nH]c3c2)no1`, the cytotoxicity at 10 µM was -0.208%.

With `Cn1cccc1C(=O)N1CCn2cc(CNC(=O)CC3CC3)nc2C1`, the cytotoxicity at 10 µM was found to be 3.11%.

`CCC1CN(c2cnn(-c3ccccc3)c(=O)c2Cl)CCO1` (stereo not given): the cytotoxicity at 10 µM is -17.4%.

Regarding `COC(=O)C(NC(=O)c1ccc(NC2CC2)nc1)c1ccccc1` (stereo not given), the cytotoxicity at 10 µM is -9.88%.

On to `Cc1c(C(=O)NCc2ccnc(OCC(F)(F)F)c2)cnn1C`, for which the cytotoxicity at 10 µM is -5.78%.

In the case of `O=C(Nc1ccccc1)[C@H]1C[C@H]2CN(S(=O)(=O)c3ccccc3)C[C@@H]1O2`, the cytotoxicity at 10 µM was found to be 5.8%.

With `O=C(O)c1ccccc1-c1ccc(CNC(=O)C2CCOCC2)cc1`, the cytotoxicity at 10 µM stood at 1.33%.

As for `COc1ccc(C2SCC(=O)Nc3n[nH]cc32)c(OC)c1OC` (stereo not given), the cytotoxicity at 10 µM was 4.68%.

In the case of `Cc1noc(C)c1CCCNC(=O)C1CCCN(C(=O)C2CC2)C1` (stereo not given), the cytotoxicity at 10 µM is -0.185%.

For `CC(C)NC(=O)COc1nc(C(C)(C)C)no1`, the cytotoxicity at 10 µM was -7.48%.

For the molecule `Cc1cc(C(=O)NCCc2c(C)nn(C)c2C)nc(N2CCCCC2)n1`, the cytotoxicity at 10 µM was -16%.

For the molecule `Cc1nc(C)n(C2CCCN(C(=O)CCOc3cccc(F)c3)C2)n1` (stereo not given), the cytotoxicity at 10 µM was -1.79%.

In the case of `Cc1occc1C(=O)N1CC(C(=O)N2CCOCC2)C2(CCOCC2)C1` (stereo not given), the cytotoxicity at 10 µM was 7.37%.

In the case of `Cc1cc(CN(C)CC(c2cccs2)N2CCOCC2)on1` (stereo not given), the cytotoxicity at 10 µM came out at 0.049%.

As for `CN(CCc1ccccn1)Cc1nccn1Cc1ccccc1`, the cytotoxicity at 10 µM was found to be 10.1%.

As for `O=S(=O)(Cc1ccccc1)CC(O)Cn1cccn1` (stereo not given), the cytotoxicity at 10 µM worked out at 3.4%.

As for `CC1CCN(C(=O)Cn2cc(I)cn2)CC1`, the cytotoxicity at 10 µM was 2.19%.

Regarding `O=C(O)CN1CCC2(CCc3ccccc32)CC1`, the cytotoxicity at 10 µM was -3.7%.

As for `O=C(NC1CCC1)[C@@H]1CC[C@@H]2[C@@H](CCN2CCc2ccccc2)O1`, the cytotoxicity at 10 µM is -127%.

Consider `O=C1CCCN1CCCN1CCCCC1Cn1cncn1` (stereo not given), for which the cytotoxicity at 10 µM is -0.358%.

Regarding `O=C(C1CCOCC1)N1CC[C@H]2C[C@@H](c3ccncn3)O[C@@H]2C1`, the cytotoxicity at 10 µM is -0.748%.

Take `Cc1cc(C)n(CC2CCCN2CC(=O)N(C)C)n1` (stereo not given): the cytotoxicity at 10 µM is -7.86%.

`CN(C)CC1CSCCCN1C(=O)c1ccc(-c2ccccc2)cc1` (stereo not given): the cytotoxicity at 10 µM was determined as 4.54%.

Take `Cc1ccc(C(CNCc2ccc(C#N)cc2)N2CCOCC2)s1` (stereo not given): the cytotoxicity at 10 µM is 15.3%.

As to `CNC(=O)c1cccc(NC(=O)CN2CCCN(S(C)(=O)=O)CC2)c1`, the cytotoxicity at 10 µM was 3.56%.

As for `NC(=O)c1ccc(CNCC2CCN(CCO)CC2)cc1`, the cytotoxicity at 10 µM was -9.93%.

Take `CC(=O)N(C)CC(=O)NC1(c2ccc(Cl)c(Cl)c2)CC1`: the cytotoxicity at 10 µM is -5.57%.
